Reference: PubChem BioAssay
Active and inactive are the calls of the source.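 The calls were made as follows, unless noted: active = viability at or under a set limit in both replicates, limit being median viability minus 3 SD (cut at about 48% in these data, passing the limit was not always enough); inconclusive = at or under the limit in just one replicate; inactive = at or above the limit in both replicates.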

How the values were obtained:
[1] = SK-BR-3 cell growth inhibitors, pilot screen, 24 h, human (AID 572;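 active = viability at or below 10% of carrier control in both of two separate runs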;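 also: compound exposure lasted between 18 and 24 h rather than exactly 24 h; 100% = carrier-treated control wells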); conditions: SK-BR-3 viability, CellTiter-Glo luminescence, at 10 µM, stronger effect = lower value
[2] = HUVEC growth inhibition – cell-based, human, primary screen (AID 575;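 active = viability at or below 30% in both replicate assays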;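 also: 100% = median of untreated cell wells with 0.1% DMSO on each plate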); conditions: HUVEC proliferation, CellTiter-Glo luminescence, 72 h; at 10 µM; stronger effect = lower value
Procedure, shortened: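 Assay system: Primary human umbilical vein endothelial cells | Quantity: 1250 cells per well | Medium: Supplemented EBM, 2% fetal bovine serum | Detection: CellTiter-Glo luminescence measuring cellular ATP | Read-out: % viability vs DMSO wells | Plate: Collagen-coated 384-well format | Times: 72 h exposure, 37 °C, 5% CO2, 30 min RT equilibration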

[3] = growth inhibitors of H69AR lung tumor, primary screen, human, duplicate replicates (AID 580); conditions: H69AR lung tumor cells viability, ATP luminescence, 72 h; at 10 µM; stronger effect = lower value;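 also: 100% = mean luminescence of untreated wells and 0% = no signal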
[4] = reversal of MRP1-mediated doxorubicin resistance, pilot screen, H69AR cells, doxorubicin co-treatment (AID 601;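 active = viability loss from added drug above about 55%, and viability with drug at most 40%, in both replicates, limit read from the data, passing the limit was not always enough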); conditions: CellTiter-Glo, 72 h, at 10 µM; for differential viability (reversal): stronger effect = higher value
[5] = 384-well plate pilot, post-Golgi transport modulator project, inhibition of yeast transport mutant growth (AID 636; in the data active = inhibition above about 31%); conditions: absorbance 615 nm, about 18 h, stronger effect = higher value
[6] = growth suppression of yeast trafficking mutant, preliminary HTS, modulators of trafficking downstream of Golgi apparatus project, 1536-format plate, OD 615 nm (AID 637; in the data active = inhibition above about 30%); conditions: yeast transport mutant growth, absorbance 615 nm, 18 h; stronger effect = higher value
[7] = H69AR cells + 2 uM doxorubicin, measured here: viability with 2 uM doxorubicin, stronger effect = lower value
[8] = H69AR cells, compound alone cytotoxicity

SMILES | viability [1] | viability [2] | viability [3] | differential viability (reversal) ([4]; H69AR cells + 2 uM doxorubicin) | viability [4, 7] | viability [4, 8] | inhibition [5] | inhibition [6]
CC(=O)OCC(=O)[C@@]1(O)CC[C@H]2[C@@H]3CCC4=CC(=O)C=C[C@]4(C)[C@H]3[C@@H](O)C[C@@]21C | 82% (inactive) | 91.5% (inactive) | 91.1% (inactive) | -7.15% (inactive) | 98.2% | 91.1% | 1.56% (inactive) | -1.83% (inactive)
O=C(CCNNC(=O)c1ccncc1)NCc1ccccc1 | 72% (inactive) | 84.7% (inactive) | 93.5% (inactive) | 6.55% (inactive) | 87% | 93.5% | -7.53% (inactive) | -2.67% (inactive)
O=C1c2oc3ccccc3c(=O)c2C(c2cccnc2)N1Cc1ccco1 (configuration not stated) | 98% (inactive) | 106% (inactive) | 87.8% (inactive) | -0.59% (inactive) | 88.4% | 87.8% | -0.96% (inactive) | -2.36% (inactive)
COc1cc2c3c(c1)/C(=C1/SC(NC(C)=O)=NC1=O)C(=O)N3C(C)(C)C=C2C | 91% (inactive) | 54.8% (inactive) | 72.2% (inactive) | -7.9% (inactive) | 80.2% | 72.2% | -10% (inactive) | -1.77% (inactive)
Cn1c(Cc2ccccc2)nnc1SCC(=O)N1CCOCC1 | 91% (inactive) | 95.6% (inactive) | 101% (inactive) | 6.17% (inactive) | 94.8% | 101% | -1.08% (inactive) | 28.7% (inactive)
Cc1cc(N2C(=O)CC(N3CCN(c4ccc(C(=O)c5cccs5)cc4)CC3)C2=O)no1 (configuration not stated) | 96% (inactive) | 87.4% (inactive) | 87.6% (inactive) | -4.99% (inactive) | 92.6% | 87.6% | -3.42% (inactive) | 13.6% (inactive)
O=C(Nc1ccncc1)C1c2ccccc2Oc2ccccc21 | 121% (inactive) | 100% (inactive) | 92.3% (inactive) | -8.33% (inactive) | 101% | 92.3% | -2.3% (inactive) | 14.4% (inactive)
C=CCn1c(SCC(=O)c2ccccc2)nnc1-c1ccc2c(c1)OCO2 | 97% (inactive) | 107% (inactive) | 100% (inactive) | -2.68% (inactive) | 103% | 100% | -1.78% (inactive) | -3.06% (inactive)
Cc1ccc(OCC(O)Cn2c(NCCc3ccccc3)nc3c2c(=O)[nH]c(=O)n3C)cc1 (configuration not stated) | 60% (inactive) | 88.8% (inactive) | 93.9% (inactive) | -5.09% (inactive) | 99% | 93.9% | -3.97% (inactive) | -1.27% (inactive)
